The source of these data is ChEMBL document CHEMBL3112518, “Design, synthesis and anticancer activity evaluation of novel C14 heterocycle substituted epi-triptolide” (Eur J Med Chem, 2014).

As a reminder, the IC50 is the concentration at which inhibition is half-maximal. A lower IC50 goes with inhibition by little substance.

Assay [1] has as its system PC-3. Kind of assay: Cytotoxicity against human PC3 cells after 72 hrs by sulforhodamine B assay. In kind it is functional, cell-based. Conditions: PC-3, 72 h. The method in brief:
(§1)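 Cells in 96-well plates were exposed in triplicate to a concentration gradient of each agent at 37 °C for 72 h, and growth was then measured by sulforhodamine B staining. IC50 is the concentration giving 50% growth inhibition relative to untreated control cells, calculated by the logit method.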
On the technique in general: In SRB staining, fixed cells bind dye roughly in proportion to their protein.

Assay [2] deals with SK-OV-3. Kind of assay: Cytotoxicity against human SKOV3 cells after 72 hrs by sulforhodamine B assay. In kind it is functional, cell-based. As to conditions: SK-OV-3, 72 h. The method in brief:
as §1

Structures are written as SMILES.

`CC(C)[C@]12O[C@H]1[C@@H]1O[C@]13[C@]1(O[C@H]1C[C@H]1C4=C(CC[C@@]13C)C(=O)OC4)[C@]2(O)CNc1ccc2nccnc2c1`: the IC50 in assay [1] came to 157 nM; in assay [2], 369 nM.

As to `CC(C)[C@]12O[C@H]1[C@@H]1O[C@]13[C@]1(O[C@H]1C[C@H]1C4=C(CC[C@@]13C)C(=O)OC4)[C@]2(O)CNc1ccc2occc(=O)c2c1`, the IC50 in assay [1] was 341 nM; in assay [2] it was 368 nM.

In the case of `CC(C)[C@]12O[C@H]1[C@@H]1O[C@]13[C@]1(O[C@H]1C[C@H]1C4=C(CC[C@@]13C)C(=O)OC4)[C@H]2O` [EPITRIPTOIIDE], in assay [1], half-maximal inhibition (IC50) required 1320 nM.

On to `CC(C)[C@]12O[C@H]1[C@@H]1O[C@]13[C@]1(O[C@H]1C[C@H]1C4=C(CC[C@@]13C)C(=O)OC4)[C@]2(O)Cn1cc(C2CC2)nn1`, for which the IC50 in assay [1] and in assay [2] was greater than 10000 nM throughout.

On to `CC(C)[C@]12O[C@H]1[C@@H]1O[C@]13[C@]1(O[C@H]1C[C@H]1C4=C(CC[C@@]13C)C(=O)OC4)[C@]2(O)CNc1ccc2nn(C)cc2c1`, for which the IC50 in assay [1] worked out at 97 nM; in assay [2], 22.3 nM.

As for `CC(C)[C@]12O[C@H]1[C@@H]1O[C@]13[C@]1(O[C@H]1C[C@H]1C4=C(CC[C@@]13C)C(=O)OC4)[C@]2(O)CNc1ccc2c(cnn2C)c1`, the figures for the IC50 in assay [1] and in assay [2] were 132 nM and 15 nM, respectively.

For `CC(C)[C@]12O[C@H]1[C@@H]1O[C@]13[C@]1(O[C@H]1C[C@H]1C4=C(CC[C@@]13C)C(=O)OC4)[C@]21CN(c2ccc3c(cnn3CCN3CCOCC3)c2)CO1`, the IC50 worked out at 253 nM in assay [1] and 152 nM in assay [2].

On to `CC(C)[C@]12O[C@H]1[C@@H]1O[C@]13[C@]1(O[C@H]1C[C@H]1C4=C(CC[C@@]13C)C(=O)OC4)[C@]2(O)CNc1ccc2[nH]ncc2c1`, for which the IC50 in assay [1] worked out at 25.3 nM; in assay [2], 17.4 nM.

On to `CC(C)[C@]12O[C@H]1[C@@H]1O[C@]13[C@]1(O[C@H]1C[C@H]1C4=C(CC[C@@]13C)C(=O)OC4)[C@]2(O)CNc1cccc2[nH]ccc12`, for which the results for the IC50 in assay [1] and in assay [2] were 97.8 nM and 53.8 nM, respectively.

With `COC(=O)c1n[nH]c2ccc(NC[C@@]3(O)[C@]45O[C@H]4C[C@H]4C6=C(CC[C@]4(C)[C@@]54O[C@H]4[C@@H]4O[C@@]43C(C)C)C(=O)OC6)cc12`, the values for the IC50 in assay [1] and in assay [2] were 264 nM and 35.8 nM, respectively.

`CC(C)[C@]12O[C@H]1[C@@H]1O[C@]13[C@]1(O[C@H]1C[C@H]1C4=C(CC[C@@]13C)C(=O)OC4)[C@]2(O)CNc1ccc2c(cnn2CCN2CCOCC2)c1`: the IC50 in assay [1] came to 36.6 nM; in assay [2] it was 36.4 nM.

In the case of `CC(C)[C@]12O[C@H]1[C@@H]1O[C@]13[C@]1(O[C@H]1C[C@H]1C4=C(CC[C@@]13C)C(=O)OC4)[C@]2(O)CNc1ccc2nn(CCN3CCOCC3)cc2c1`, the values for the IC50 in assay [1] and in assay [2] were 40.8 nM and 77 nM, respectively.

As to `CC(C)[C@]12O[C@H]1[C@@H]1O[C@]13[C@]1(O[C@H]1C[C@H]1C4=C(CC[C@@]13C)C(=O)OC4)[C@]2(O)CNc1ccc2c(c1)CC(=O)N2`, the IC50 turned out to be 54.1 nM in assay [1] and 38.4 nM in assay [2].

As for `CC(C)[C@]12O[C@H]1[C@@H]1O[C@]13[C@]1(O[C@H]1C[C@H]1C4=C(CC[C@@]13C)C(=O)OC4)[C@]2(O)CNc1cccnc1`, the IC50 in assay [1] stood at 2810 nM; in assay [2], 745 nM.

For `COC(=O)n1ncc2cc(NC[C@@]3(O)[C@]45O[C@H]4C[C@H]4C6=C(CC[C@]4(C)[C@@]54O[C@H]4[C@@H]4O[C@@]43C(C)C)C(=O)OC6)ccc21`, the IC50 in assay [1] was 188 nM; in assay [2] it was 102 nM.

On to `COC(=O)c1cn(C[C@@]2(O)[C@]34O[C@H]3C[C@H]3C5=C(CC[C@]3(C)[C@@]43O[C@H]3[C@@H]3O[C@@]32C(C)C)C(=O)OC5)nn1`, for which the IC50 in assay [1] and in assay [2] was greater than 10000 nM in each case.

Regarding `CC(C)[C@]12O[C@H]1[C@@H]1O[C@]13[C@]1(O[C@H]1C[C@H]1C4=C(CC[C@@]13C)C(=O)OC4)[C@]2(O)CNc1ccc2nn(CCN3CCCCC3)cc2c1`, the values for the IC50 in assay [1] and in assay [2] were 66.1 nM and 99 nM, respectively.

`CC(C)[C@]12O[C@H]1[C@@H]1O[C@]13[C@]1(O[C@H]1C[C@H]1C4=C(CC[C@@]13C)C(=O)OC4)[C@]2(O)CNc1ccc2c(c1)C(=O)CCO2`: the IC50 is 172 nM in assay [1] and 32.1 nM in assay [2].

As for `CC(C)[C@]12O[C@H]1[C@@H]1O[C@]13[C@]1(O[C@H]1C[C@H]1C4=C(CC[C@@]13C)C(=O)OC4)[C@]2(O)CNc1ccc2cn[nH]c2c1`, the IC50 in assay [1] stood at 188 nM; in assay [2], 49 nM.

`CC(C)[C@]12O[C@H]1[C@@H]1O[C@]13[C@]1(O[C@H]1C[C@H]1C4=C(CC[C@@]13C)C(=O)OC4)[C@]2(O)CNc1ccc2ncncc2c1`: the figures for the IC50 in assay [1] and in assay [2] were 781 nM and 274 nM, respectively.

As to `CC(C)[C@]12O[C@H]1[C@@H]1O[C@]13[C@]1(O[C@H]1C[C@H]1C4=C(CC[C@@]13C)C(=O)OC4)[C@]2(O)CNc1ccc2c(c1)C(C)(C)C(=O)N2C`, the IC50 turned out to be 84.9 nM in assay [1] and 11.7 nM in assay [2].

As to `CC(C)[C@]12O[C@H]1[C@@H]1O[C@]13[C@]1(O[C@H]1C[C@H]1C4=C(CC[C@@]13C)C(=O)OC4)[C@]2(O)CNc1ccc2ncccc2c1`, the IC50 in assay [1] was 452 nM; in assay [2], 85 nM.

For the compound `CC(C)[C@]12O[C@H]1[C@@H]1O[C@]13[C@]1(O[C@H]1C[C@H]1C4=C(CC[C@@]13C)C(=O)OC4)[C@]2(O)CNc1ccc2oc(=O)ccc2c1`, the results for the IC50 in assay [1] and in assay [2] were 353 nM and 87.2 nM, respectively.

`CC(C)[C@]12O[C@H]1[C@@H]1O[C@]13[C@]1(O[C@H]1C[C@H]1C4=C(CC[C@@]13C)C(=O)OC4)[C@]2(O)CNc1ccc2c(c1)CC(=O)O2`: the results for the half-maximal inhibitory concentration (IC50) in assay [1] and in assay [2] were 67.9 nM and 12.5 nM, respectively.

Turning to `CC(C)[C@]12O[C@H]1[C@@H]1O[C@]13[C@]1(O[C@H]1C[C@H]1C4=C(CC[C@@]13C)C(=O)OC4)[C@]2(O)Cn1cc(-c2ccccc2)nn1`, the IC50 in assay [1] and in assay [2] was greater than 10000 nM each time.

Regarding `CC(C)[C@]12O[C@H]1[C@@H]1O[C@]13[C@]1(O[C@H]1C[C@H]1C4=C(CC[C@@]13C)C(=O)OC4)[C@]21CN(c2ccc3c(cnn3C)c2)CO1`, the IC50 in assay [1] was 365 nM; in assay [2] it was 79.7 nM.
